# Data taken from ChEMBL document CHEMBL1795290, “Simplification of the tetracyclic SIRT1-selective inhibitor MC2141: coumarin- and pyrimidine-based SIRT1/2 inhibitors with different selectivity profile” (Bioorg Med Chem, 2011).
# pIC50: −log10 of the molar value. Activity calls are given as the source filed them. The calls are words filed in the database; no cut-off is given here.
# Key:
# [1] = target: T1, NAD-dependent protein deacetylase sirtuin-2 (Homo sapiens) (UniProt Q8IXJ6); assay: Inhibition of human recombinant SIRT2 expressed in Escherichia coli at 50 uM incubated at 37 degC for 2 hrs by Fluor de Lys fluorescence assay
# T1 sequence (whole entry): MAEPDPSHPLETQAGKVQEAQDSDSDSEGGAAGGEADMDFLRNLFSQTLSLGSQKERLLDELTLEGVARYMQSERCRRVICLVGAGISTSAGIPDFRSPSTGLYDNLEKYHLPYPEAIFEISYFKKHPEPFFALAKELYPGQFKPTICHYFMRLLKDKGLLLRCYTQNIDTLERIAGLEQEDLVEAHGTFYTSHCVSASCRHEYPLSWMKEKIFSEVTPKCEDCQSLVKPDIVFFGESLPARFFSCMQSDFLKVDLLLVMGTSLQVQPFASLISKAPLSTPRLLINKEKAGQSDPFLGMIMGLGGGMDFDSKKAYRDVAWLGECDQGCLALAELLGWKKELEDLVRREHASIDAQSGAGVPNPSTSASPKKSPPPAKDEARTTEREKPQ
# In short: (§1)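 Human recombinant enzymes expressed in E. coli: SIRT1 at 2 U, SIRT2 at 7 U. Two-stage assay with a deacetylation step at 37 °C for 2 h, using Fluor de Lys-SIRT1/2 substrate with NAD+ and compound (50 µM single point or a concentration series). IC50 obtained by curve fitting.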
# [2] = target: T2, NAD-dependent protein deacetylase sirtuin-2 (Homo sapiens, UniProt Q8IXJ6); assay: Inhibition of human recombinant SIRT2 expressed in Escherichia coli incubated at 37 degC for 2 hrs by Fluor de Lys fluorescence assay; in short: as §1
# T2 sequence (Q8IXJ6 whole entry): T1 sequence (whole entry)
# [3] = target: T3, NAD-dependent protein deacetylase sirtuin-1 (Homo sapiens, UniProt Q96EB6); assay: Inhibition of human recombinant SIRT1 expressed in Escherichia coli incubated at 37 degC for 2 hrs by Fluor de Lys fluorescence assay; in short: as §1
# T3 sequence (Q96EB6 whole entry): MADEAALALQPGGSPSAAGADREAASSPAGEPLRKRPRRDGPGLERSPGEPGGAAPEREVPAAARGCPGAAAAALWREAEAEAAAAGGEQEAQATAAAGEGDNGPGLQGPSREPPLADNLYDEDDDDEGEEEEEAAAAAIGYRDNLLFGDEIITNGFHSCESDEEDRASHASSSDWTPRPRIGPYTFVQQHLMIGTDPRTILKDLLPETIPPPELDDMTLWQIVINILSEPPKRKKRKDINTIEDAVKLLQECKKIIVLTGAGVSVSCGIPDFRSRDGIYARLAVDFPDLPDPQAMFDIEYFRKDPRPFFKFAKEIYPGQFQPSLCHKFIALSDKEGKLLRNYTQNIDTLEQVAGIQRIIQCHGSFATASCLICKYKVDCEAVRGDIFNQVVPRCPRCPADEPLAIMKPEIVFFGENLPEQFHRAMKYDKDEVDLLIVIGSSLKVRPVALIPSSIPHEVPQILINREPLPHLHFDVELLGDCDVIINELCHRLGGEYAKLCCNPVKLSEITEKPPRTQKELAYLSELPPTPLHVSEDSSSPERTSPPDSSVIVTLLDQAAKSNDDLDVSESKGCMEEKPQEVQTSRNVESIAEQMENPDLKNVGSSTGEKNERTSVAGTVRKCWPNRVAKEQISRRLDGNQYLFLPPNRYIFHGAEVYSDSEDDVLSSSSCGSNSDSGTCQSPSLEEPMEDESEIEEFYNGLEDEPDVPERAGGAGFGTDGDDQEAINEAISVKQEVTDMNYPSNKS
# U-937 [4] = assay: Induction of apoptosis in human U937 cells assessed as caspase 3/7 activation at 50 uM incubated for 30 hrs by FACS assay based B-Bridge method; assay type: functional
# In short: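 U937 cells were treated at 50 µM for 30 h. Apoptosis was scored as caspase 3–7 activation using a caspase 3–7 detection kit, with FACS read-out.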
# U-937 [5] = assay: Cell cycle arrest in human U937 cells assessed as accumulation at G1 phase at 50 uM incubated for 30 hrs by flow cytometry; assay type: functional, cell-based
# In short: (§2)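 U937 leukaemia cells were exposed to compound at 50 µM for 30 h. Then 2.5 × 10^5 cells were resuspended in hypotonic buffer (0.1% Triton X-100, 0.1% sodium citrate, 50 µg/mL propidium iodide, RNase A) and kept 30 min in the dark. DNA content was read by flow cytometry and cell-cycle phases were modelled. Run in triplicate.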
# U-937 [6] = assay: Induction of granulocytic differentiation in human U937 cells assessed as change in CD11c expression at 50 uM […] by FACS assay; assay type: functional
# U-937 [7] = assay: Toxicity in human U937 cells at 50 uM incubated for 30 hrs; assay type: cell-based; settings: u-937, 30 h
# [8] = target: T4, NAD-dependent protein deacetylase sirtuin-1 (Homo sapiens) (UniProt Q96EB6); assay: Inhibition of human recombinant SIRT1 expressed in Escherichia coli at 50 uM incubated at 37 degC for 2 hrs by Fluor de Lys fluorescence assay; in short: as §1
# T4 sequence (whole entry): T3 sequence (Q96EB6 whole entry)
# U-937 [9] = assay: Cell cycle arrest in human U937 cells assessed as accumulation at G1/S phase at 50 uM incubated for 30 hrs by flow cytometry; assay type: functional, cell-based; in short: as §2
# U-937 [10] = assay: Cell cycle arrest in human U937 cells assessed as accumulation at G2/M phase at 50 uM incubated for 30 hrs by flow cytometry; assay type: functional, cell-based; in short: as §2
Structure (SMILES),inhibition [1] [%],pIC50 [2],pIC50 [3],Activity (U-937 [4]),Activity (U-937 [5]),Activity (U-937 [6]),Activity (U-937 [7]),inhibition [8] [%],Activity (U-937 [9]),Activity (U-937 [10])
O=c1[nH]c(=S)[nH]c(-c2ccc3ccccc3c2)c1Cc1c(O)ccc2ccccc12,47.9,4.30,4.91,Active,Active,inactive,Non-toxic,83,,
O=C1Oc2ccc3ccccc3c2CC1C(=O)c1ccccc1 (centres undefined),20.2,3.75,3.95,Active,,,Non-toxic,32.1,Active,
O=c1nc2oc3ccc4ccccc4c3cc-2c(=O)n1-c1ccccc1,,,,,,inactive,,,,Active
O=C1Oc2ccc3ccccc3c2CC1C(=O)c1ccc(Cl)cc1 (centres undefined),89.5,,,,,>30%,Non-toxic,17.1,,Active
O=c1[nH]c(=S)[nH]c(CCc2ccccc2)c1Cc1c(O)ccc2ccccc12,49.8,4.29,4.76,Active,,inactive,Non-toxic,83,,
